Molecules are shown by their SMILES. The source made the active and inactive calls. No cut-off for these calls is given here.

Series [1] can be described thus: Drug metabolism in Sprague-Dawley rat plasma assessed as 5'-(1-hydroxyallyl)-5-(1-hydroxypropyl)-2'-((2S,3R,4S,5S,6R)-3,4,5-trihydroxy-6-(hydroxymethyl)tetrahydro-2H-pyran-2-yloxy)biphenyl-2-yl hydrogen sulfate formation at 100 mg/kg, po by UPLC-IT-TOF-MS analysis. The note with it: in vivo. The series is classed as ADME, organism-based. The gist of the method:
(§1)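 Rats (n = 6) housed in metabolic cages received 100.0 mg/kg orally; controls received 0.5% CMC-Na. Plasma, urine and faeces were collected and analyzed by LC-IT-TOF-MS on a C18 column at 30 °C. Gradient 5–100% acetonitrile with 0.05% formic acid over 18 min at 0.2 mL/min; positive and negative ion MS/MS.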

Series [2] is described as follows: Drug metabolism in Sprague-Dawley rat plasma assessed as 5'-acryloyl-2'-hydroxy-5-propionylbiphenyl-2-yl hydrogen sulfate formation at 100 mg/kg, po by UPLC-IT-TOF-MS analysis. It is filed as ADME, organism-based. The note with it: in vivo. A digest of the protocol:
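Male/unspecified SD rats (n = 6) housed individually in metabolic cages, dosed orally at 100.0 mg/kg; controls given 0.5% CMC-Na orally. Plasma, urine and faeces collected. LC-IT-TOF-MS on C18 column at 30 °C, formic acid (0.05%) water/acetonitrile gradient 5–100% B over 18 min, 0.2 mL/min; positive and negative ion modes with automatic MS/MS.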

Series [3] is described as follows: Drug metabolism in Sprague-Dawley rat feces assessed as (2S,3S,4S,5R,6S)-6-(5'-allyl-5-(1-hydroxyallyl)-2'-((2S,3R,4S,5S,6R)-3,4,5-trihydroxy-6-(hydroxymethyl)tetrahydro-2H-pyran-2-yloxy)biphenyl-2-yloxy)-3,4,5-trihydroxytetrahydro-2H-pyran-2-carboxylic acid formation at 100 mg/kg, po by UPLC-IT-TOF-MS analysis. The note with it: in vivo. It is filed as ADME, organism-based. A digest of the protocol: as §1

A short description of series [4]: Drug metabolism in Sprague-Dawley rat plasma assessed as (2S,3R,4S,5S,6R)-2-(5'-allyl-2'-hydroxy-5-(1-hydroxyallyl)biphenyl-2-yloxy)-6-(hydroxymethyl)tetrahydro-2H-pyran-3,4,5-triol formation at 100 mg/kg, po by UPLC-IT-TOF-MS analysis. The note with it: in vivo. It is filed as ADME, organism-based. A digest of the protocol: as §1
In series [5] the test system is Rattus norvegicus. In words: Toxicity in Sprague-Dawley rat assessed as death at 2000 mg/kg, po measured continuously for first 4 hrs followed by measured every hour for next 24 hrs and at 6 hrs intervals for following 48 hrs post dose. The series is classed as organism-based. The note with it: in vivo. A digest of the protocol: (§2)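 Followed OECD 425 in adult SD rats (180–220 g), three groups of six. Vehicle control received 0.5% CMC-Na orally; separate male and female groups received 2000 mg/kg orally. Endpoints observed: behaviour, breathing, cutaneous effects, sensory nervous system responses, gastrointestinal effects and deaths.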

The nature of series [6]: Drug metabolism in Sprague-Dawley rat feces assessed as (2S,3S,4S,5R,6S)-3,4,5-trihydroxy-6-(5-(1-hydroxyallyl)-5'-(1-hydroxypropyl)-2'-((2S,3R,4S,5S,6R)-3,4,5-trihydroxy-6-(hydroxymethyl)tetrahydro-2H-pyran-2-yloxy)biphenyl-2-yloxy)tetrahydro-2H-pyran-2-carboxylic acid formation at 100 mg/kg, po by UPLC-IT-TOF-MS analysis. It is filed as ADME, organism-based. The conditions noted are these: in vivo. The gist of the method:
as §1

Series [7] deals with Mus musculus. In words: Increase in norepinephrine level in Kunming mouse frontal cortex at 40 mg/kg, po treated for 7 days by HPLC-ECD analysis. It is filed as functional, organism-based. A digest of the protocol: (§3)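 Male Kunming mice (18–20 g) given vehicle or 40 mg/kg for 7 days, then killed by cervical dislocation. Frontal cortex, hippocampus, striatum, hypothalamus and thalamus dissected on ice, homogenized in ice-cold 0.2 M perchloric acid with 0.1 mM EDTA, centrifuged 15,000 rpm, 20 min, 4 °C. Supernatant analysed by HPLC-ECD at +0.50 V; phosphate/octanesulfonate mobile phase pH 3.0 with 12% methanol. Levels in ng/g, mean ± SEM.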

Series [8] deals with Mus musculus. In words: Increase in 4-hydroxy-3-methoxyphenylacetic acid level in Kunming mouse thalamus at 40 mg/kg, po treated for 7 days by HPLC-ECD analysis. It is filed as functional, organism-based. A digest of the protocol:
as §3

In series [9] the test system is Mus musculus. In words: Effect on 5-hydroxytryptamine level in Kunming mouse hippocampus at 40 mg/kg, po treated for 7 days by HPLC-ECD analysis. The series is classed as functional, organism-based. The gist of the method: as §3
The target in series [10] is Melatonin receptor type 1A (Homo sapiens, UniProt P48039). Put plainly: Agonist activity at human MT1 receptor expressed in HEK293 cells at 1 mM after 24 hrs by Fluo-8 dye-based calcium assay relative to control. It is filed as functional, cell-based. A digest of the protocol:
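Fluo-8 calcium assay in HEK293 cells stably expressing human MT1 or MT2, seeded 4×10^4/well and incubated 24 h. Compounds tested at 1.00 mM, agomelatine positive control at 3.33 µM; fluorescence at ex 485/em 525 nm. Agonism expressed as mean ± SD, n = 3.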

The nature of series [11]: Drug metabolism in Sprague-Dawley rat plasma assessed as 1-(2'-hydroxy-5'-(1-hydroxyallyl)-6-((2S,3R,4S,5S,6R)-3,4,5-trihydroxy-6-(hydroxymethyl)tetrahydro-2H-pyran-2-yloxy)biphenyl-3-yl)prop-2-en-1-one formation at 100 mg/kg, po by UPLC-IT-TOF-MS analysis. The note with it: in vivo. The series is classed as ADME, organism-based. The gist of the method: as §1
The target in series [12] is T1, Melatonin receptor type 1B (Homo sapiens, UniProt P49286).
T1 sequence (P49286 whole entry): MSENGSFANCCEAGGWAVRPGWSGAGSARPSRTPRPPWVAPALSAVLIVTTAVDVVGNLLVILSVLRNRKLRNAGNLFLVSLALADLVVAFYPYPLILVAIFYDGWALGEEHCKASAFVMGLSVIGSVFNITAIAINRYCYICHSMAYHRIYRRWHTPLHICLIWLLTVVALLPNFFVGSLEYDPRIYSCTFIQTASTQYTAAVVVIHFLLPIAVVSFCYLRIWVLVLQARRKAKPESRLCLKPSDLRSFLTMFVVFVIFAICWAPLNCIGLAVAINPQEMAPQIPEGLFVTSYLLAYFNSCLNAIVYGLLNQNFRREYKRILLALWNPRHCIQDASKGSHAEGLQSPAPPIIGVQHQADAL
Put plainly: Agonist activity at human MT2 receptor expressed in HEK293 cells after 24 hrs by Fluo-8 dye-based calcium assay. The series is classed as functional, cell-based. A digest of the protocol:
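Fluo-8 calcium flux in HEK293 cells stably expressing human MT1 or MT2, grown in DMEM + 10% FBS at 37 °C, seeded 4×10^4/well and incubated 24 h. Compounds in DMSO/HBSS at several concentrations; fluorescence read at room temperature (ex 485, em 525 nm). Triplicate wells, three independent experiments; EC50 by nonlinear regression.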

In series [13] the test system is Rattus norvegicus. In words: Toxicity in Sprague-Dawley rat assessed as change in breathing rate at 2000 mg/kg, po measured continuously for first 4 hrs followed by measured every hour for next 24 hrs and at 6 hrs intervals for following 48 hrs post dose. It is filed as organism-based. The conditions noted are these: in vivo. The gist of the method:
as §2

Series [14] concerns Mus musculus. Put plainly: Toxicity in Kunming mouse assessed as effect in spontaneous locomotor activity by measuring total distance travelled at 10 to 40 mg/kg, po by open field test. It is filed as organism-based. The note with it: in vivo. A digest of the protocol:
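Male Kunming mice, 18–20 g, group-housed at 22 ± 2 °C on 12 h light/dark, given oral doses of 10, 20 or 40 mg/kg before behavioural testing. Each animal placed in the centre of a black open-field box (24 × 24 × 40 cm) for 30 s adaptation, then explored freely for 6 min. Line crossings and distance recorded. Mean ± SEM, n = 10.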

Sequence of Melatonin receptor type 1A (P48039 whole entry): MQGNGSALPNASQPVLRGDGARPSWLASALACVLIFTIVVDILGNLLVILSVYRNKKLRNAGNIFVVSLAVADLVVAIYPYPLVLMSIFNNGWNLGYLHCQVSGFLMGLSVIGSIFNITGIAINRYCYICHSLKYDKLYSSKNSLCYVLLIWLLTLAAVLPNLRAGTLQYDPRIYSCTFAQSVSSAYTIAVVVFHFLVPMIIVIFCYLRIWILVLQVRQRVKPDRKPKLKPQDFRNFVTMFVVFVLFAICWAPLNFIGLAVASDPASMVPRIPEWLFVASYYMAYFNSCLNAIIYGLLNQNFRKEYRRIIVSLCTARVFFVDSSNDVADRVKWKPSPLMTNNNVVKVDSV

Consider `C=CCc1ccc(O)c(-c2cc(CC=C)ccc2O[C@@H]2O[C@H](CO)[C@@H](O)[C@H](O)[C@H]2O)c1`, for which the Drug metabolism result in series [1] is listed as “Metabolite_Notdetected”; in [2] it was “Metabolite_Notdetected”; in series [3] it was “Metabolite_Detected”; in [4], “Metabolite_Notdetected”; in series [6] it was “Metabolite_Detected”; in [11], “Metabolite_Notdetected”. For the same compound, the Activity result in the series with Rattus norvegicus [5] is “Non-Toxic”; in series [10], 108%; with Rattus norvegicus [13] it was “Non-Toxic”; with Mus musculus [14], “Non-Toxic”. In addition, the outcome with Mus musculus [7] and with Mus musculus [8] was Active. Also, the outcome in the series on Mus musculus [9] was inactive. Also, the 50% effective concentration (EC50) in series [12] turned out to be 383 µM.

For the origin of these results see ChEMBL document CHEMBL4270555, “Synthesis and biological evaluation of magnolol derivatives as melatonergic receptor agonists with potential use in depression” (Eur J Med Chem, 2018).
